Measured values as given in PubChem BioAssay AID463171 (The Scripps Research Institute Molecular Screening Center, 2010).
Activity calls are given as the source filed them.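 The calls were made as follows: active = p27 reporter light at least 10 times the solvent-only level, showing blocked p27 breakdown; inactive = ratio under 10.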

Biological target: Cyclin-dependent kinase inhibitor 1B (Homo sapiens) (UniProt P46527)
Test: inhibitors of p27 turnover in HeLa cells, late-stage follow-up, counter-screen for Wee1 degradation inhibitor project, cell-based, luminescence, p27-luciferase fusion, powder samples (AID 463171)
Conditions: HeLa p27-luciferase fusion stability, at 0.1 µM, active compounds read high
Outline: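 Material – human HeLa cells transiently expressing a p27-luciferase fusion reporter · Dosing – single nominal 100 nM (0.1 µM) compound dose · Incubation – compound exposure 20 h at 37 °C, cells 48 h post-transfection · Technique – Brite-lite luminescence · Evaluation – average fold change versus DMSO vehicle · Control set – DMSO vehicle-treated cells as reference · Repeats – quadruplicate wells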

Cyclin-dependent kinase inhibitor 1B (Homo sapiens), sequence (P46527 whole entry, looked up, the tested form may be a part): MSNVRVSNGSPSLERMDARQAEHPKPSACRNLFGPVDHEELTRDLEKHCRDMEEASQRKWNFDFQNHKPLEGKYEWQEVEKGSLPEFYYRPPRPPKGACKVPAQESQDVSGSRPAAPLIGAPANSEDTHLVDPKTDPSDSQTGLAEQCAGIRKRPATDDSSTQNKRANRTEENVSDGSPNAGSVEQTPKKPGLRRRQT

Row | Structure (SMILES) | fold change
1 | c1ccc2[nH]c(CNc3nc(N4CCOCC4)nc4c3ncn4-c3ccsc3)nc2c1 | 3.13 (inactive)
2 | O=[N+]([O-])c1cccc2[nH]c(CNc3nc(N4CCOCC4)nc4c3ncn4-c3ccsc3)nc12 | 4.61 (inactive)
